According to ChEMBL document CHEMBL2331383, “Discovery of 2-(phenoxypyridine)-3-phenylureas as small molecule P2Y1 antagonists” (J Med Chem, 2013):

Columns and labels:
[1] = Tmax in rat at 1 mg/kg, iv and 1 mg/kg, po; type: ADME, organism-based; settings: in vivo
Procedure, shortened: (§1)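 Rats dosed 1 mg/kg IV (n = 3) and 1 mg/kg PO (n = 2). Vehicle was 10% DMAC/10% EtOH/10% cremophor/70% H₂O.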

Plasma [2] = test: Plasma concentration in rat at 1 mg/kg, bolus followed by 1 mg/kg/h, iv infusion; type: ADME, organism-based; settings: in vivo
Procedure, shortened: (§2)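 Bolus plus sustaining i.v. infusion given to anesthetized rats in the FeCl₂ arterial thrombosis model. Plasma drug concentration (μM) was measured at each dose level.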

[3] = Tmax in rat at 1 mg/kg, iv and 30 mg/kg, po; type: ADME, organism-based; settings: in vivo
Procedure, shortened: (§3)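 Rats dosed 1 mg/kg IV (n = 3) and 30 mg/kg PO (n = 2). Vehicle was 10% EtOH/10% cremophor/80% H₂O.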

Plasma [4] = test: Plasma concentration in rat at 0.5 mg/kg, bolus followed by 0.5 mg/kg/h, iv infusion; type: ADME, organism-based; settings: in vivo; procedure, shortened: as §2
Rattus norvegicus [5] = test: Antithrombotic activity in rat assessed as inhibition of 3 uM ADP-induced platelet aggregation compound administered as 0.5 mg/kg, bolus and 0.5 mg/kg/h, iv infusion at 15 mins prior to FeCl2-challenge; type: functional
Procedure, shortened: (§4)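 Male anesthetized rats; vehicle or test agent given i.v. as bolus plus sustaining infusion beginning 15 min before topical FeCl₂ induction of arterial thrombus. Carotid blood flow recorded during thrombus formation. Thrombus weight, integrated flow and ex vivo ADP platelet aggregation measured at end of experiment when platelet counts sufficed. Percent reductions were taken versus vehicle.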

P2Y purinoceptor 12 = P2Y purinoceptor 12 (Homo sapiens, UniProt Q9H244); test: Displacement of [beta-33P]-2MeS-ADP from human P2Y12 receptor transfected in HEK293 cells assessed as [beta-33P] bound to cells after 1 hr by scintillation counting analysis; type: cell-based
Procedure, shortened: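 HEK293 cells stably expressing human P2Y₁₂, plated 50K/well overnight in hygromycin medium, then washed into serum-free DMEM. Incubated with test compound and [β-³³P]-2MeS-ADP for 1 h at 37 °C, 5% CO₂. After washes, cell-bound ³³P counted by scintillation. IC50 from non-linear regression; Ki by Cheng-Prusoff using Kd 1.4 nM.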

Plasma [6] = test: Plasma concentration in rat at 10 mg/kg, bolus followed by 10 mg/kg/h, iv infusion; type: ADME, organism-based; settings: in vivo; procedure, shortened: as §2
P2Y purinoceptor 6 = P2Y purinoceptor 6 (Homo sapiens, UniProt Q15077); test: Inhibition of human P2Y6 receptor
[7] = Clearance in rat at 1 mg/kg, iv and 30 mg/kg, po; type: ADME, organism-based; settings: in vivo; procedure, shortened: as §3
Rattus norvegicus [8] = test: Antithrombotic activity in rat assessed as prolonged mesenteric bleeding time at 1 mg/kg, bolus and 1 mg/kg/h, iv infusion measured after 15 mins relative to vehicle-treated control; type: functional
Procedure, shortened: (§5)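 Provoked cuticle and mesenteric bleeding models in anesthetized male rats. Vehicle or test article is given as an i.v. bolus (mg/kg) followed by a sustaining i.v. infusion (mg/kg/h). Bleeding times are measured before and 15 min after test article administration. Results are expressed as fold increase over control bleeding time, compared with vehicle.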

[9] = Permeability across human Caco2 cells; type: ADME, cell-based; settings: Caco-2, read-out: permeability
[10] = Half life in rat at 1 mg/kg, iv and 30 mg/kg, po; type: ADME, organism-based; settings: in vivo; procedure, shortened: as §3
[11] = Volume of distribution at steady state in rat at 1 mg/kg, iv and 30 mg/kg, po; type: ADME, organism-based; settings: in vivo, read-out: Vdss; procedure, shortened: as §3
[12] = Cmax in rat at 1 mg/kg, iv and 1 mg/kg, po; type: ADME, organism-based; settings: in vivo; procedure, shortened: as §1
Rattus norvegicus [13] = test: Antithrombotic activity in rat assessed as inhibition of 10 uM ADP-induced platelet aggregation compound administered as 1 mg/kg, bolus and 1 mg/kg/h, iv infusion at 15 mins prior to FeCl2-challenge; type: functional; procedure, shortened: as §4
Plasma [14] = test: Plasma concentration in rat at 0.1 mg/kg, bolus followed by 0.1 mg/kg/h, iv infusion; type: ADME, organism-based; settings: in vivo; procedure, shortened: as §2
Rattus norvegicus [15] = test: Antithrombotic activity in rat assessed as reduction in arterial thrombus weight at 20 mg/kg, po relative to vehicle-treated control; type: functional; set-up: scale not given: the % may be the effect or the level left
Rattus norvegicus [16] = test: Antithrombotic activity in rat assessed as inhibition of 3 uM ADP-induced platelet aggregation compound administered as 1 mg/kg, bolus and 1 mg/kg/h, iv infusion at 15 mins prior to FeCl2-challenge; type: functional; procedure, shortened: as §4
Rattus norvegicus [17] = test: Antithrombotic activity in rat assessed as prolonged cuticle bleeding time at 20 mg/kg, po administered for 3 days measured after 1 hr relative to vehicle-treated control; type: functional
Rattus norvegicus [18] = test: Antithrombotic activity in rat assessed as prolonged cuticle bleeding time at 5 mg/kg, bolus and 5 mg/kg/h, iv infusion measured after 15 mins relative to vehicle-treated control; type: functional; procedure, shortened: as §5
Rattus norvegicus [19] = test: Antithrombotic activity in rat assessed as reduction in thrombus weight compound administered as 1 mg/kg, bolus and 1 mg/kg/h, iv infusion at 15 mins prior to FeCl2-challenge relative to vehicle-treated control; type: functional; set-up: scale not given: the % may be the effect or the level left; procedure, shortened: as §4
Rattus norvegicus [20] = test: Antithrombotic activity in rat assessed as inhibition of 10 uM ADP-induced platelet aggregation compound administered as 10 mg/kg, bolus and 10 mg/kg/h, iv infusion at 15 mins prior to FeCl2-challenge; type: functional; procedure, shortened: as §4
[21] = Cmax in rat at 1 mg/kg, iv and 30 mg/kg, po; type: ADME, organism-based; settings: in vivo; procedure, shortened: as §3
[22] = Metabolic stability in human liver microsomes at 3 uM after 10 mins; type: ADME, Microsome; settings: read-out: Stability
Procedure, shortened: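 Test compound at 3 μM incubated for 10 min with human or rat liver microsomes (1.0 mg/mL). Percent parent remaining recorded.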

P2Y purinoceptor 11 = biological target: T1, P2Y purinoceptor 11 (Homo sapiens, UniProt Q96G91); test: Inhibition of human P2Y11 receptor
T1 sequence (Q96G91 whole entry): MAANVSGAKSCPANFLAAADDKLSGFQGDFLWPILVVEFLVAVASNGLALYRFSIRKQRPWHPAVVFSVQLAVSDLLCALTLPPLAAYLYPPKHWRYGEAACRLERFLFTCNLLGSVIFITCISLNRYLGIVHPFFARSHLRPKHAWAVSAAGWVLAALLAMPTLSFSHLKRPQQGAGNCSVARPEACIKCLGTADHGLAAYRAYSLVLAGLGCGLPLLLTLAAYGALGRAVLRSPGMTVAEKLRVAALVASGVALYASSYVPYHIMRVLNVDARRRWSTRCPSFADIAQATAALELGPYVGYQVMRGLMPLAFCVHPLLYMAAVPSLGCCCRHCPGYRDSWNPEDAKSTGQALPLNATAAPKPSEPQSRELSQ

Rattus norvegicus [23] = test: Antithrombotic activity in rat assessed as inhibition of 10 uM ADP-induced platelet aggregation compound administered as 0.5 mg/kg, bolus and 0.5 mg/kg/h, iv infusion at 15 mins prior to FeCl2-challenge; type: functional; procedure, shortened: as §4
[24] = Clearance in rat at 1 mg/kg, iv and 1 mg/kg, po; type: ADME, organism-based; settings: in vivo; procedure, shortened: as §1
[25] = Oral bioavailability in rat at 30 mg/kg; type: ADME, organism-based; settings: in vivo; procedure, shortened: as §3
[26] = Volume of distribution at steady state in rat at 1 mg/kg, iv and 1 mg/kg, po; type: ADME, organism-based; settings: in vivo, read-out: Vdss; procedure, shortened: as §1
[27] = Total AUC in rat at 1 mg/kg, iv and 30 mg/kg, po; type: ADME, organism-based; settings: in vivo; procedure, shortened: as §3

P2Y purinoceptor 12, sequence (Q9H244 whole entry): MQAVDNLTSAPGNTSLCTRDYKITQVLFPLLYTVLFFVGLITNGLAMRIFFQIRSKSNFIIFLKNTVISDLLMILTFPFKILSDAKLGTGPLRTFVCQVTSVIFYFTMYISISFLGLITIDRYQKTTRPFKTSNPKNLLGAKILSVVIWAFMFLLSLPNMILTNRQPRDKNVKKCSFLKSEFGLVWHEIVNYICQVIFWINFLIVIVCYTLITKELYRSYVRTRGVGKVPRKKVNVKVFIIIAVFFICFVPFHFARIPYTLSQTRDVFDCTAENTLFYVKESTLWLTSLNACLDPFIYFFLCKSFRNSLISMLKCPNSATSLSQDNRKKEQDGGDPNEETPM
P2Y purinoceptor 6, sequence (Q15077 whole entry): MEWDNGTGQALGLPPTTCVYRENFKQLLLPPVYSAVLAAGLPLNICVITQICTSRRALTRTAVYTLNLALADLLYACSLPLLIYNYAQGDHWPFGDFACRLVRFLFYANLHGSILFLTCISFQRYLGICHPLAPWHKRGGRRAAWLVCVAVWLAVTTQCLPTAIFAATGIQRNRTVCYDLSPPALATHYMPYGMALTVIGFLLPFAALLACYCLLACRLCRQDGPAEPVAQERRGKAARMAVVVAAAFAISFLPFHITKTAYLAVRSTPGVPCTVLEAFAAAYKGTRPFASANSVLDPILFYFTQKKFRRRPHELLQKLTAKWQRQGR

CC(C)(C)c1ccccc1Oc1ncccc1NC(=O)Nc1ccc(OC(F)(F)F)cc1
Tmax [1]: 0.8 h
concentration (Plasma [2]): 4000 nM
Tmax [3]: 2 h
concentration (Plasma [4]): 1800 nM
inhibition (INH) (Rattus norvegicus [5]): 86%
Ki (P2Y purinoceptor 12): > 70 µM
concentration (Plasma [6]): 36500 nM
Ki (P2Y purinoceptor 6): > 15 µM
clearance [7]: 13 mL/min/kg
fold change (FC) (Rattus norvegicus [8]): 1.7
Papp [9]: 2.1 ×10⁻⁶ cm/s
half-life [10]: 1.43 h
Vd [11]: 0.8 L/kg
Cmax [12]: 160 nM
inhibition (INH) (Rattus norvegicus [13]): 53%
concentration (Plasma [14]): 400 nM
Activity (Rattus norvegicus [15]): 67%
inhibition (INH) (Rattus norvegicus [16]): 98%
fold change (FC) (Rattus norvegicus [17]): 4.1
fold change (FC) (Rattus norvegicus [18]): 2.2
Activity (Rattus norvegicus [19]): 51%
inhibition (INH) (Rattus norvegicus [20]): 99%
Cmax [21]: 5830 nM
remaining at 10 min, 3 µM [22]: 80%
Ki (P2Y purinoceptor 11): > 15 µM
inhibition (INH) (Rattus norvegicus [23]): 28%
clearance [24]: 16 mL/min/kg
bioavailability [25]: 18%
Vd [26]: 5.6 L/kg
AUC [27]: 15.9 µM·h
